This is an account of results in ChEMBL document CHEMBL3616437, “Thiazole compounds with activity against Cryptococcus gattii and Cryptococcus neoformans in vitro” (Eur J Med Chem, 2015).

The test system of assay [1] is Cryptococcus neoformans. The experiment in a line: Antifungal activity against Cryptococcus neoformans 96806 assessed as reduction in cell viability at 1.9 uM after 6 to 72 hrs by MTT assay. Type of assay: functional. In general terms: Tetrazolium dyes change colour on reduction, which living cells bring about.
Assay [2] relates to Cryptococcus neoformans. The experiment in a line: Antifungal activity against Cryptococcus neoformans ATCC 24067 assessed as reduction in cell viability at 1.9 uM after 6 to 72 hrs by MTT assay. Type of assay: functional.
Assay [3] has as its system Cryptococcus neoformans. The experiment in a line: Antifungal activity against Cryptococcus neoformans VM-MCMMPI assessed as reduction in cell viability at 1.9 uM after 6 to 72 hrs by MTT assay. Type of assay: functional.
Assay [4] deals with Cryptococcus neoformans. The experiment in a line: Antifungal activity against Cryptococcus neoformans 5396 assessed as reduction in cell viability at 1.9 uM after 6 to 72 hrs by MTT assay. Type of assay: functional.
For assay [5], the system named is Cryptococcus neoformans. The experiment in a line: Antifungal activity against Cryptococcus neoformans 27JF assessed as reduction in cell viability at 1.9 uM after 6 to 72 hrs by MTT assay. Type of assay: functional.
Assay [6] deals with Cryptococcus neoformans. Put plainly: Antifungal activity against Cryptococcus neoformans LMM820 assessed as reduction in cell viability at 1.9 uM after 6 to 72 hrs by MTT assay. Type of assay: functional.
The test system of assay [7] is Cryptococcus gattii species complex. Put plainly: Antifungal activity against Cryptococcus gattii 196L/03 assessed as reduction in cell viability at 26 uM after 6 to 72 hrs by MTT assay. Format: functional, Cryptococcus bacillisporus. In short, it runs like this:
(§1)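 Time-kill setup: colonies from two 48 h, 35°C SDA passages were suspended in saline to 70% transmittance at 530 nm. They were then diluted to 1-5 x10^3 cells/mL in RPMI with L-glutamine buffered to pH 7.0 with 0.165 M MOPS. Plates were incubated at 35°C for 0-72 h, then MTT (5.0 mg/mL) was added for 3 h. After isopropanol, absorbance was read at 490 nm. Drug-free controls were included, results were confirmed by SDA colony counts, and assays were run in triplicate.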

In assay [8] the test system is Cryptococcus neoformans. The experiment in a line: Antifungal activity against Cryptococcus neoformans ATCC 28957 assessed as reduction in cell viability at 26 uM after 6 to 72 hrs by MTT assay. Format: functional. An outline of the steps:
as §1

Assay [9] deals with Cryptococcus neoformans. Put plainly: Antifungal activity against Cryptococcus neoformans VM-MCMMPI assessed as reduction in cell viability at 26 uM after 6 to 72 hrs by MTT assay. Type of assay: functional. In short, it runs like this:
as §1

In assay [10] the test system is Cryptococcus gattii species complex. The experiment in a line: Antifungal activity against Cryptococcus gattii 547/OTTI-97-PI-10 assessed as reduction in cell viability at 26 uM after 6 to 72 hrs by MTT assay. Type of assay: functional, Cryptococcus bacillisporus. In short, it runs like this:
as §1

In assay [11] the test system is Cryptococcus bacillisporus. Put plainly: Antifungal activity against Cryptococcus gattii ATCC 32608 assessed as reduction in cell viability at 26 uM after 6 to 72 hrs by MTT assay. Format: functional. In short, it runs like this:
as §1

For assay [12], the system named is Cryptococcus neoformans. Put plainly: Antifungal activity against Cryptococcus neoformans 5396 assessed as reduction in cell viability at 26 uM after 6 to 72 hrs by MTT assay. Format: functional. In short, it runs like this: as §1
In assay [13] the test system is Cryptococcus neoformans. The experiment in a line: Antifungal activity against Cryptococcus neoformans ATCC 24067 assessed as reduction in cell viability at 26 uM after 6 to 72 hrs by MTT assay. Format: functional. In short, it runs like this:
as §1

Assay [14] has as its system Cryptococcus neoformans. Put plainly: Antifungal activity against Cryptococcus neoformans 27JF assessed as reduction in cell viability at 26 uM after 6 to 72 hrs by MTT assay. Type of assay: functional. An outline of the steps: as §1
Assay [15] concerns Cryptococcus gattii species complex. Put plainly: Antifungal activity against Cryptococcus gattii L28/02 assessed as reduction in cell viability at 26 uM after 6 to 72 hrs by MTT assay. Type of assay: functional, Cryptococcus bacillisporus. In short, it runs like this: as §1
The test system is the same in assay [16]. Put plainly: Antifungal activity against Cryptococcus gattii ATCC 24065 assessed as reduction in cell viability at 0.12 uM after 6 to 72 hrs by MTT assay.
The test system is the same in assay [17]. Put plainly: Antifungal activity against Cryptococcus gattii L28/02 assessed as reduction in cell viability at 0.12 uM after 6 to 72 hrs by MTT assay. Type of assay: functional, Cryptococcus bacillisporus.
Assay [18] shares this test system. Put plainly: Antifungal activity against Cryptococcus gattii ICB181 assessed as reduction in cell viability at 0.12 uM after 6 to 72 hrs by MTT assay. Format: functional, Cryptococcus bacillisporus.
Assay [19] has as its system Cryptococcus neoformans. Put plainly: Post-antifungal activity against Cryptococcus neoformans CN31 assessed as organism required time to achieve cell population of 10^4 cells/ml at 0.05 uM treated for 1 hr by MTT assay. Type of assay: functional.
Assay [20] has as its system Cryptococcus neoformans. Put plainly: Antifungal activity against Cryptococcus neoformans CN31 assessed as reduction in cell viability at 0.12 uM after 6 to 72 hrs by MTT assay. Format: functional.
The test system of assay [21] is Cryptococcus neoformans. The experiment in a line: Antifungal activity against Cryptococcus neoformans WP assessed as reduction in cell viability at 0.12 uM after 6 to 72 hrs by MTT assay. Format: functional.
For assay [22], the system named is Cryptococcus gattii species complex. Put plainly: Post-antifungal activity against Cryptococcus gattii L27/01 assessed as organism required time to achieve cell population of 10^4 cells/ml at 0.11 uM treated for 1 hr by MTT assay. Type of assay: functional, Cryptococcus bacillisporus.
In assay [23] the test system is Cryptococcus neoformans. The experiment in a line: Antifungal activity against Cryptococcus neoformans 28JF assessed as reduction in cell viability at 0.12 uM after 6 to 72 hrs by MTT assay. Format: functional.
Assay [24] relates to Cryptococcus neoformans. The experiment in a line: Antifungal activity against Cryptococcus neoformans ATCC 28957 assessed as reduction in cell viability at 0.12 uM after 6 to 72 hrs by MTT assay. Format: functional.
Assay [25] deals with Cryptococcus bacillisporus. The experiment in a line: Antifungal activity against Cryptococcus gattii ATCC 32608 assessed as reduction in cell viability after at 0.12 uM 6 to 72 hrs by MTT assay. Type of assay: functional.
Assay [26] deals with Cryptococcus gattii species complex. The experiment in a line: Antifungal activity against Cryptococcus gattii 23/10993 assessed as reduction in cell viability at 0.12 uM after 6 to 72 hrs by MTT assay. Type of assay: functional, Cryptococcus bacillisporus.
For assay [27] the test system is unchanged. Put plainly: Antifungal activity against Cryptococcus gattii LMM818 assessed as reduction in cell viability at 0.12 uM after 6 to 72 hrs by MTT assay. Format: functional, Cryptococcus bacillisporus.
Assay [28] deals with Cryptococcus neoformans. Put plainly: Antifungal activity against Cryptococcus neoformans VM-MCMMPI assessed as reduction in cell viability at 0.12 uM after 6 to 72 hrs by MTT assay. Type of assay: functional.
Assay [29] deals with Cryptococcus gattii species complex. The experiment in a line: Antifungal activity against Cryptococcus gattii 1913ER assessed as reduction in cell viability at 0.12 uM after 6 to 72 hrs by MTT assay. Format: functional, Cryptococcus bacillisporus.
Assay [30] relates to Cryptococcus neoformans. The experiment in a line: Antifungal activity against Cryptococcus neoformans ATCC 62066 assessed as reduction in cell viability at 0.12 uM after 6 to 72 hrs by MTT assay. Type of assay: functional.
For assay [31], the system named is Cryptococcus gattii species complex. Put plainly: Antifungal activity against Cryptococcus gattii 135L/03 assessed as reduction in cell viability at 0.12 uM after 6 to 72 hrs by MTT assay. Format: functional, Cryptococcus bacillisporus.
Assay [32] concerns Cryptococcus neoformans. The experiment in a line: Antifungal activity against Cryptococcus neoformans F10 assessed as reduction in cell viability at 0.9 uM after 6 to 72 hrs by MTT assay. Type of assay: functional.
In assay [33] the test system is Cryptococcus neoformans. The experiment in a line: Antifungal activity against Cryptococcus neoformans ATCC 62066 assessed as reduction in cell viability at 0.9 uM after 6 to 72 hrs by MTT assay. Type of assay: functional.
Assay [34] relates to Cryptococcus gattii species complex. Put plainly: Post-antifungal activity against Cryptococcus gattii L27/01 assessed as organism required time to achieve cell population of 10^4 cells/ml at 0.45 uM treated for 1 hr by MTT assay. Type of assay: functional, Cryptococcus bacillisporus.
Assay [35] has as its system Cryptococcus neoformans. Put plainly: Post-antifungal activity against Cryptococcus neoformans CN31 assessed as organism required time to achieve cell population of 10^4 cells/ml at 0.9 uM treated for 1 hr by MTT assay. Type of assay: functional.
Assay [36] deals with Cryptococcus neoformans. Put plainly: Antifungal activity against Cryptococcus neoformans 5396 assessed as reduction in cell viability at 0.9 uM after 6 to 72 hrs by MTT assay. Format: functional.

In the case of `C(=N\Nc1nc(-c2ccccc2)cs1)/C1CCCCC1`, the Activity in the assay on Cryptococcus neoformans [1], in the assay with Cryptococcus neoformans [2], in the assay with Cryptococcus neoformans [3], in the assay with Cryptococcus neoformans [4], with Cryptococcus neoformans [5] and with Cryptococcus neoformans [6] was 90% throughout.
For the compound `OC(Cn1cncn1)(Cn1cncn1)c1ccc(F)cc1F` [FLUCONAZOLE], the Activity (in [7]; in the assay with Cryptococcus neoformans [8]; in the assay with Cryptococcus neoformans [9]; in assay [10]; in assay [11]; in the assay on Cryptococcus neoformans [12]) was 80% in each case. In addition, the Activity (in the assay on Cryptococcus neoformans [13]; in the assay on Cryptococcus neoformans [14]; in [15]) was 80% in each case.
Take `C[C@@H]1[C@H](O)[C@@H](C)/C=C/C=C/C=C/C=C/C=C/C=C/C=C/[C@H](O[C@@H]2O[C@H](C)[C@@H](O)[C@H](N)[C@@H]2O)C[C@@H]2O[C@](O)(C[C@@H](O)C[C@@H](O)[C@H](O)CC[C@@H](O)C[C@@H](O)CC(=O)O[C@H]1C)C[C@H](O)[C@H]2C(=O)O` [AMPHOTERICIN B]: the Activity (in assay [16]; in [17]; in assay [18]; in the assay with Cryptococcus neoformans [20]; in the assay with Cryptococcus neoformans [21]; with Cryptococcus neoformans [23]) was 90% in each case. Moreover, the Activity (with Cryptococcus neoformans [24]; in assay [25]; in assay [26]; in assay [27]; in the assay on Cryptococcus neoformans [28]; in [29]) was 90% throughout. Further, the Activity (with Cryptococcus neoformans [30]; in assay [31]) was 90% each time. Besides, the figures for the Time (in the assay with Cryptococcus neoformans [19]; in assay [22]) were 2.75 h and 2.65 h, respectively.
Consider `COc1ccc(-c2csc(N/N=C(\C)CCO)n2)cc1`, for which the Activity in the assay with Cryptococcus neoformans [32], with Cryptococcus neoformans [33] and with Cryptococcus neoformans [36] was 90% throughout. For the same compound, the results for the Time (in assay [34]; in the assay with Cryptococcus neoformans [35]) were 1.7 h and 2.8 h, respectively.
